Test results as given in ChEMBL document CHEMBL1148785, “Second generation tetrahydroquinoline-based protein farnesyltransferase inhibitors as antimalarials” (J Med Chem, 2007).

Columns and labels:
[1] = tested on: Plasmodium falciparum; assay: Inhibition of Plasmodium falciparum protein farnesyltransferase at 50 nM by scintillation proximity assay
[2] = tested on: Plasmodium falciparum; assay: Inhibition of Plasmodium falciparum protein farnesyltransferase at 5 nM by scintillation proximity assay
[3] = tested on: Plasmodium falciparum; assay: Inhibition of Plasmodium falciparum protein farnesyltransferase at 0.5 nM by scintillation proximity assay
[4] = tested on: Plasmodium falciparum; assay: Antimalarial activity against Plasmodium falciparum 3D7; format: functional; details: Plasmodium falciparum, 3D7; read-out: ED50 (the source's name)
Procedure, shortened: (§1)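 Asynchronous culture in type A+ erythrocytes at 0.5% parasitemia and 0.5% hematocrit, grown in RPMI-1640 with 20% heat-inactivated human A+ plasma. Compound was serially diluted from a top final 5 µM, with DMSO vehicle as 100% growth. Plates ran 48 h at 37 °C under 5% CO2/5% O2/90% N2, then [3H]-hypoxanthine (0.3 µCi) for 24 h. Filter-harvested counts were corrected for the uninfected-RBC background. ED50 by linear regression; duplicates averaged.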

[5] = tested on: Plasmodium falciparum; assay: Antimalarial activity against Plasmodium falciparum K1; format: functional; details: Plasmodium falciparum, K1; read-out: ED50 (the source's name); procedure, shortened: as §1

Compound	inhibition [1] [%]	inhibition [2] [%]	inhibition [3] [%]	EC50 [4] [nM]	EC50 [5] [nM]
Cn1cnc(S(=O)(=O)N(CC(=O)NC(C)(C)C)C2Cc3cc(C(=O)O)ccc3N(Cc3cncn3C)C2)c1 (stereo not given)	80	29	0	3500	1420
COC(=O)N1CCC(CN(C2Cc3cc(C#N)ccc3N(Cc3cncn3C)C2)S(=O)(=O)CS(C)(=O)=O)CC1 (stereo not given)	15	0	0	> 5000	> 5000
CCS(=O)(=O)N(CC1CCN(C(=O)OC)CC1)C1Cc2cc(C#N)ccc2N(Cc2cncn2C)C1 (stereo not given)	44	0	0	4100	> 5000
COC(=O)N1CCC(CN(C2Cc3cc(C#N)ccc3N(Cc3cncn3C)C2)S(=O)(=O)c2cccc3ccccc23)CC1 (stereo not given)	88	39	2	550	1700
Cn1cncc1CN1CC(N(CC(=O)O)S(=O)(=O)c2ccccn2)Cc2cc(C#N)ccc21 (stereo not given)	81	33	6	2100	2600
COC(=O)c1cccc(CN(C2Cc3cc(C#N)ccc3N(Cc3cncn3C)C2)S(=O)(=O)c2ccccn2)n1 (stereo not given)	96	94	66	600	900
Cn1cncc1CN1CC(N(Cc2ccc(S(C)(=O)=O)cc2)S(=O)(=O)c2ccccc2Cl)Cc2cc(C#N)ccc21 (stereo not given)	99	87	16	400	800
CC(C)OC(=O)N1CCC(CN(C2Cc3cc(-c4ccccc4)ccc3N(Cc3cn(C)cn3)C2)S(=O)(=O)c2cn(C)cn2)CC1 (stereo not given)	32	0	0	450	350
Cn1cncc1CN1CC(N(Cc2ccc(S(C)(=O)=O)cc2)S(=O)(=O)c2ccc3c(c2)OCCCO3)Cc2cc(C#N)ccc21 (stereo not given)	97	78	10	2100	3500
Cn1cncc1CN1CC(N(CCN)S(=O)(=O)c2ccccn2)Cc2cc(C#N)ccc21 (stereo not given)	65	11	6	2700	> 5000
COC(=O)N1CCC(CN(C2Cc3cc(C#N)ccc3N(S(=O)(=O)c3cncn3C)C2)S(=O)(=O)c2ccccn2)CC1 (stereo not given)	0	0	0	> 5000	3200
Cn1cncc1CN1CC(N(Cc2ccc(F)cc2)S(=O)(=O)c2ccccn2)Cc2cc(C#N)ccc21 (stereo not given)	91	50	11	430	2500
CCOc1ccccc1CN(C1Cc2cc(C#N)ccc2N(Cc2cncn2C)C1)S(=O)(=O)c1cn(C)cn1 (stereo not given)	11	5	1	2600	3600
CCN(C1Cc2cc(-c3ccccc3)ccc2N(Cc2cncn2C)C1)S(=O)(=O)c1cn(C)cn1 (stereo not given)	86	29	10	5000	> 5000
C=C(Br)CN(C1Cc2cc(-c3ccccc3)ccc2N(Cc2cncn2C)C1)S(=O)(=O)c1cn(C)cn1 (stereo not given)	97	89	21	380	360
Cn1cncc1CN1CC(N(CC(=O)NC(C)(C)C)S(=O)(=O)CCN2C(=O)c3ccccc3C2=O)Cc2cc(C#N)ccc21 (stereo not given)	60	21	14	> 5000	> 5000
CN(C1Cc2cc(-c3ccccc3)ccc2N(Cc2cn(C)cn2)C1)S(=O)(=O)c1cn(C)cn1 (stereo not given)	88	38	10	> 5000	> 5000
Cn1cncc1CN1CC(N(CCn2ccc3ccccc32)S(=O)(=O)c2ccccn2)Cc2cc(C#N)ccc21 (stereo not given)	98	79	10	370	400

The next molecules have a lower EC50 [4] than those just listed; values first:

inhibition [1] [%]	inhibition [2] [%]	inhibition [3] [%]	EC50 [4] [nM]	EC50 [5] [nM]	Compound
98	78	27	320	270	CN(CCCCN(C1Cc2cc(C#N)ccc2N(Cc2cncn2C)C1)S(=O)(=O)c1ccccn1)C(=O)OC(C)(C)C (stereo not given)
98	28	84	320	150	Cn1cncc1CN1CC(N(CC2CCN(C(=O)NC(C)(C)C)CC2)S(=O)(=O)c2ccccn2)Cc2cc(C#N)ccc21 (stereo not given)
52	9	0	270	450	CSCCC(=O)N(Cc1ccccc1F)C1Cc2cc(C#N)ccc2N(Cc2cncn2C)C1 (stereo not given)
93	64	18	230	1000	COCCCN(C1Cc2cc(C#N)ccc2N(Cc2cncn2C)C1)S(=O)(=O)c1ccccn1 (stereo not given)
91	48	9	230	240	Cn1cncc1CN1CC(N(CCNC(=O)OC(C)(C)C)S(=O)(=O)c2ccccn2)Cc2cc(C#N)ccc21 (stereo not given)
96	71	9	200	650	Cn1cncc1CN1CC(N(CCc2ccc(F)cc2)S(=O)(=O)c2ccccn2)Cc2cc(C#N)ccc21 (stereo not given)
94	62	23	175	175	Cn1cc(S(=O)(=O)N(Cc2ccccc2F)C2Cc3cc(C#N)ccc3N(Cc3cncn3C)C2)cn1 (stereo not given)
98	79	14	170	190	COC(=O)N1CCC(CN(C2Cc3cc(C#N)ccc3N(Cc3cncn3C)C2)S(=O)(=O)c2ccc(OC)cc2)CC1 (stereo not given)
96	93	17	144	965	Cc1noc(C)c1CN(C1Cc2cc(C#N)ccc2N(Cc2cncn2C)C1)S(=O)(=O)c1ccccn1 (stereo not given)
99	81	24	138	105	COC(=O)N1CCC(CN(C2Cc3cc(C#N)ccc3N(Cc3cncn3C)C2)S(=O)(=O)c2ccc3c(c2)OCCCO3)CC1 (stereo not given)
99	89	31	135	100	COC(=O)N1CCC(CN(C2Cc3cc(C#N)ccc3N(Cc3cncn3C)C2)S(=O)(=O)c2cccc3nonc23)CC1 (stereo not given)
86	80	35	130	170	CN(CCCN(C1Cc2cc(C#N)ccc2N(Cc2cncn2C)C1)S(=O)(=O)c1ccccn1)C(=O)OC(C)(C)C (stereo not given)
97	96	54	78	75	Cn1cnc(S(=O)(=O)N(Cc2ccc(C(F)(F)F)o2)C2Cc3cc(C#N)ccc3N(Cc3cncn3C)C2)c1 (stereo not given)
98	56	94	75	55	CCS(=O)(=O)N1CCC(CN(C2Cc3cc(C#N)ccc3N(Cc3cncn3C)C2)S(=O)(=O)c2ccccn2)CC1 (stereo not given)
99	35	87	70	81	Cn1cncc1CN1CC(N(CC2CCN(C(=O)c3cccs3)CC2)S(=O)(=O)c2ccccn2)Cc2cc(C#N)ccc21 (stereo not given)
99	90	9	68	65	Cn1cnc(S(=O)(=O)N(Cc2ccc(-n3cccc3)cc2)C2Cc3cc(C#N)ccc3N(Cc3cncn3C)C2)c1 (stereo not given)
91	47	91	65	75	Cn1cncc1CN1CC(N(CC2CCN(C(=O)OCC(F)(F)F)CC2)S(=O)(=O)c2ccccn2)Cc2cc(C#N)ccc21 (stereo not given)
99	94	18	60	230	Cn1cnc(S(=O)(=O)N(Cc2cccc3nsnc23)C2Cc3cc(C#N)ccc3N(Cc3cncn3C)C2)c1 (stereo not given)
100	39	94	58	50	Cn1cncc1CN1CC(N(CC2CCN(C(=O)C3CCCC3)CC2)S(=O)(=O)c2ccccn2)Cc2cc(C#N)ccc21 (stereo not given)
100	95	42	50	65	Cn1cnc(S(=O)(=O)N(CCc2ccc(F)cc2)C2Cc3cc(C#N)ccc3N(Cc3cncn3C)C2)c1 (stereo not given)
100	97	49	35	< 20	COC(=O)N1CCC(CN(C2Cc3cc(C#N)ccc3N(Cc3cncn3C)C2)S(=O)(=O)c2ncn(C)c2C)CC1 (stereo not given)
100	98	46	25	< 20	Cc1noc(C)c1CN(C1Cc2cc(C#N)ccc2N(Cc2cncn2C)C1)S(=O)(=O)c1cn(C)cn1 (stereo not given)
97	95	54	9	4.5	COC(=O)N1CCC(CN(C2Cc3cc(C#N)ccc3N(Cc3cncn3C)C2)S(=O)(=O)c2cn(C)cn2)CC1 (stereo not given)
